UHRF1 MBD2 ctr: blocks human UHRF1 binding to methylated DNA; AID 687016; UHRF1 binding to methylated oligo, TR-FRET; inhibition, % at 4.4 µM; Q96T88; actives 0.75% (n = 370,000); in the data active means inhibition above about 21%;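 further: UHRF1 SRA domain binding a hemimethylated CpG hairpin DNA probe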
MBD2 inh: inhibitors of human MBD2 binding to methylated oligonucleotide; actives 0.31% (n = 370,000); AID 686964; inhibition, % at 4.4 µM; Q9UBB5; TR-FRET; in the data active means inhibition above about 13%
Target sequence (Q9UBB5 whole entry, looked up): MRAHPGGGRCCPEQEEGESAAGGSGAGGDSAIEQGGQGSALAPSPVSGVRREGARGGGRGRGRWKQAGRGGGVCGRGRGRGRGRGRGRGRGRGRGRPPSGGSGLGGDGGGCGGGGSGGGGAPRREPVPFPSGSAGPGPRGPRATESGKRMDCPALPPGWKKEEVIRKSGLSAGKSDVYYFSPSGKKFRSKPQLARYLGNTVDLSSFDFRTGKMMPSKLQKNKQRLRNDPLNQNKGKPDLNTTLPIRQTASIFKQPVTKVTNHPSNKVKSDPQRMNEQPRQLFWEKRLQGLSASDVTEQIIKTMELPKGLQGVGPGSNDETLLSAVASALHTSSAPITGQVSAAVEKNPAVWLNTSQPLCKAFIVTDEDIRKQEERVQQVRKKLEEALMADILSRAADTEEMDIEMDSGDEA
TDP2 absorb: blocks human TDP2 phosphodiesterase activity | AID 720702 | O95551 | recombinant TDP2, T5PNP hydrolysis, p-nitrophenol absorbance 415 nm | inhibition, % at 12.8 µM | actives 0.34% (n = 370,000);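 active means inhibition above the mean of all tested compounds plus 3 SD, set per campaign, cut at about 25% in these data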
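Material: recombinant human TDP2; quantity: TDP2 enzyme at 120 nM final; medium: Tris-HCl pH 7.5 with MgCl2; compound: single concentration, 12.8 µM nominal, with 1% DMSO; incubation: 2 h enzyme incubation at 37 °C; signal: epi absorbance; measure: percent inhibition; benchmarks: high control without enzyme, low control DMSO plus TDP2; repeats: singlicate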
LEDGF integ inh: blocks HIV-1 LEDGF/p75-dependent DNA integration. TR-FRET IN-LEDGF/p75 DNA integration, Eu/Cy5. inhibition, % at 3.7 µM. actives 0.64% (n = 370,000);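 active means inhibition above the screen-wide mean plus 3 SD, cut at about 13% in these data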;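 further: signal is the Cy5 over europium emission ratio at 671 and 618 nm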
TDP2 confirm: confirmation of human TDP2 inhibitors | shares compounds with TDP2 absorb | recombinant human TDP2, absorbance read-out | actives 22% (n = 1,100) | inhibition, % at 12.8 µM; in the data active means inhibition above about 25%
Each line names hits and unclear results; the compound was inactive in the other large screens (follow-up assays come after a bar, where shown). The list is not random: actives were taken first. Their share in the collection is about 1.6%.

Cc1[nH]n(-c2ccccc2)c(=O)c1/C=N/N1C(=O)c2ccc3c4c(ccc(c24)C1=O)CC3	TDP2 absorb 28 | TDP2 confirm inactive
O=C(CSc1nnc(-c2ccccc2F)n1Cc1ccco1)Nc1ccccc1-c1ccccc1	none
COc1ccc(CNC(=O)CCCNC(=O)c2ccc(Cl)cc2)cc1OC	TDP2 absorb 33.1 | TDP2 confirm inactive
Cc1cnc(C2OCCO2)c2cccc(N)c12	TDP2 absorb 30.2 | TDP2 confirm 43.8
Cc1[nH][nH]c(=O)c1C(c1ccc(-c2ccc(F)cc2)o1)c1c(C)[nH][nH]c1=O	TDP2 absorb 59.9, LEDGF integ inh 25.5 | TDP2 confirm inactive
CC(C)CN1C(=O)[C@@]2(CC(=O)N(C)C2c2ccccc2)c2cc(-n3cc(-c4ccccc4)nn3)ccc21 (some centres not stated)	none
Clc1ccc(CN2CCSCC2)c(Cl)c1	none
CC(=O)Nc1ccc(NC2=C(Cl)C(=O)c3ccccc3C2=O)cc1	none
CCCc1nnc(NC(=O)CCC(=O)N2CCCCC2)s1	TDP2 absorb 26.2 | TDP2 confirm inactive
O=C1C=C(Nc2ccccc2)c2ccccc2C1=O	none
Cc1cc(C)c(NC(=O)CSc2nnc(CN3CCOCC3)n2C)c(C)c1	TDP2 absorb 26 | TDP2 confirm inactive
CNC(=S)N/N=C/c1ccc(-c2ccc(C(=O)O)cc2)o1	none
O=C(c1ccco1)[C@@H]1[C@@H]2C(=O)N(c3ccc(Br)cc3)C(=O)[C@@H]2C2c3ccccc3C=CN21 (some centres not stated)	none
CC1=NN(c2cccc(Cl)c2)C(=O)C1	TDP2 absorb 51 | TDP2 confirm inactive
CC(C)Oc1ccc(-c2csc(N3CCC(C(N)=O)CC3)n2)cc1	none
CCCCOCCCNC(=O)C[C@H]1C[C@@]2(C(=O)OC)C(=C[C@H](C(C)(C)C)O[C@@H]2C)N(Cc2ccco2)C1=O	none
COC(=O)N1C[C@H](Oc2cccc3ccccc23)[C@H]2C[C@@H]1c1ccccc1O2	none
Nn1c(SCc2ccc([N+](=O)[O-])cc2)nnc1-c1n[nH]c2c1CCC2	none
COC(=O)CCC(=O)OC1(C)C(=O)C=C2C=C(C3CC3)N(CCCCO)C=C2C1=O (configuration not stated)	TDP2 absorb 31 | TDP2 confirm inactive
O=C(CSc1nnc(-c2ccco2)n1-c1ccc(Cl)cc1)Nc1ccc(S(=O)(=O)Nc2nccs2)cc1	none
O=C(N[C@@H]1C[C@@H]2O[C@@H](CO)CC[C@@H]2O[C@@H]1CCc1ccc(-c2ccccc2)cc1)c1cnccn1	none
Cc1[nH]n(-c2ccccc2)c(=O)c1/C=N/N(C)c1ccccc1	TDP2 absorb 42 | TDP2 confirm inactive
COc1ccccc1-c1nnc2sc(COc3ccc(Cl)cc3Cl)nn12	none
Cc1ccc(Cn2cc(COC(=O)N3CCCC3)nn2)cc1	none
CC(=O)C(Cc1ccccc1)NC(=O)CN1CCc2ccccc2C1 (configuration not stated)	none
O=C(Nc1nnc(CCN2CCCCC2)s1)c1ccccc1	none
COc1cc(/C=C2\C(=O)N(CCC#N)N=C2C)ccc1OCC(=O)Nc1ccccc1	TDP2 absorb 84 | TDP2 confirm inactive
Cn1c(C(=O)N2CCCC2)cc2c(=O)n(C)c3ccccc3c21	none
Cc1ccc(NC(=O)OC2CCC23CCCCC3)cc1 (configuration not stated)	none
COCC(=O)N/N=C/c1c(C)[nH]n(-c2ccccc2)c1=O	TDP2 absorb 32 | TDP2 confirm inactive
O=C(C[n+]1cccc(CNC(=O)c2ccc(OC(F)F)cc2)c1)Nc1cc(C(F)(F)F)ccc1Cl	none
COc1ccc(NC(=O)COC(=O)CCc2ccc(S(=O)(=O)N3CCOCC3)cc2)cc1OC	none
Cc1ccc(C2C(C#N)=C(N)Oc3n[nH]c(-c4cccs4)c32)cc1 (configuration not stated)	TDP2 absorb 31.9 | TDP2 confirm inactive
C#CCN1CC(N(C)CCOC(=O)c2cc3ccccc3[nH]2)CS1(=O)=O (configuration not stated)	none
CCOc1ccc2nc(/N=C/c3c(C)[nH]n(-c4ccccc4)c3=O)sc2c1	TDP2 absorb 34.7 | TDP2 confirm inactive
CCN(C(=O)COC(=O)CNC(=O)c1sc2ccccc2c1Cl)C1CCCCC1	none
CCc1cc[n+](C2=C([O-])c3ccccc3C(=O)/C2=N\S(=O)(=O)c2cccs2)cc1	TDP2 absorb 41 | TDP2 confirm 40
O=C(Nc1cccc(C(F)(F)F)c1)O[C@@H]1CC[C@@]23CCCN2C(=O)CCC[C@H]3C1	none
CN(C)c1cccc(C(=O)OCC(=O)N(Cc2ccccc2)C2CCS(=O)(=O)C2)c1 (configuration not stated)	TDP2 absorb 38 | TDP2 confirm inactive
CC[C@@H]1/C(=C/c2ccccc2)N2C(=O)C[C@@H](c3ccccc3)N=C2N1Cc1ccc(OC)cc1OC	none
O=c1c2ccc(F)cc2nc2sc(Nc3ccc4c(c3)CCC4)nn12	none
C#CCN1CC(COCCCC)Oc2cccc(Oc3ccc(C(C)(C)C)c(C)c3)c2S1(=O)=O (configuration not stated)	none
CCN1CCN(CC(O)COC(c2ccccc2)c2ccccc2C)CC1 (configuration not stated)	TDP2 absorb 27 | TDP2 confirm inactive
COc1ccc(CCN(C)C(=O)C2CCCN(C3CCN(Cc4ccccc4)CC3)C2)cc1OC (configuration not stated)	TDP2 absorb 32 | TDP2 confirm inactive
O=C(C1=C(O)C(=O)N(CC2CCCO2)C1c1cccc(O)c1)c1ccco1 (configuration not stated)	TDP2 absorb 27 | TDP2 confirm inactive
Cc1ccc(-c2csc(NC(=O)c3cccc(C)c3)c2C(=O)O)cc1	none
CC1(N2CCCCC2)C(=O)c2ccccc2C1=O	TDP2 absorb 61.6 | TDP2 confirm inactive
COC(=O)c1cc2c(c3c4cc(F)ccc4n(S(=O)(=O)c4ccc(C)cc4)c13)C(=O)N(C)C2	none
Cc1cc(NC(=O)CSc2nccn2C)n(-c2ccccc2)n1	TDP2 absorb 26 | TDP2 confirm inactive
COc1cc(/C=C2\SC(N)=NC2=O)ccc1OCC(=O)Nc1ccc(C)cc1	none
CC(C)(C)OC(=O)NCCCc1ccc2c(c1)[C@]1(CCC[C@@H](OCc3ccccc3)[C@@H]1NC(=O)CCc1ccccc1)C(=O)N2Cc1ccccc1	none
CCCCNc1nnc(Cc2ccc(Cl)cc2)c(=O)[nH]1	TDP2 absorb 28.2 | TDP2 confirm inactive
CCCCn1c(N)c(N(CCOC)C(=O)c2ccc(N(C)S(=O)(=O)c3ccc(C)cc3)cc2)c(=O)[nH]c1=O	none
O=C1C(=O)c2cccnc2-c2ncccc21	TDP2 absorb 104 | TDP2 confirm 89
CCC(=O)c1ccc(OCC(O)Cn2c(C)nc3ccccc32)cc1 (configuration not stated)	none
Cc1ccc(S(=O)(=O)/N=C2\C=C(Nc3cccc(C(=O)O)c3)C(=O)c3ccccc32)c(C)c1	TDP2 absorb 61.9 | TDP2 confirm 70.5
O=C(Cn1nnc(-c2ccccc2F)n1)Nc1ccc(F)cc1F	none
